Converted amounts (≈) assume the structure as drawn.
Columns and labels:
[1] = system: Staphylococcus aureus; assay: Antibacterial activity against Staphylococcus aureus CMCC(B) 26003 measured after 24 hrs by ELISA; format: functional; conditions: CMCC(B) 26003, 24 h
Outline: (§1)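 Broth microdilution MIC. Mid-log bacteria in MHB or TSB diluted 1000-fold, inoculated at 10^5 CFU/mL. Compounds added from DMSO stocks; final DMSO at most 0.05%. Incubation 24 h at 37 °C. Growth read as absorbance at 630 nm. MIC taken as the lowest concentration giving complete growth inhibition. Three independent experiments.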

[2] = system: Staphylococcus aureus; assay: Antibacterial activity against Staphylococcus aureus CMCC 25923 measured after 24 hrs by ELISA; format: functional; conditions: CMCC 25923, 24 h; outline: as §1
[3] = system: Streptococcus pyogenes; assay: Antibacterial activity against Streptococcus pyogenes CMCC 32067 measured after 24 hrs by ELISA; format: functional; conditions: CMCC 32067, 24 h; outline: as §1
[4] = system: Streptococcus pneumoniae; assay: Antibacterial activity against Streptococcus pneumoniae CMCC 31968 measured after 24 hrs by ELISA; format: functional; conditions: CMCC 31968, 24 h
[5] = system: Enterococcus faecalis; assay: Antibacterial activity against Enterococcus faecalis CMCC 29212 measured after 24 hrs by ELISA; format: functional; conditions: CMCC 29212, 24 h; outline: as §1
[6] = system: Bacillus subtilis; assay: Antibacterial activity against Bacillus subtilis CMCC 63501 measured after 24 hrs by ELISA; format: functional; conditions: CMCC 63501, 24 h; outline: as §1
[7] = system: Escherichia coli; assay: Antibacterial activity against Escherichia coli CMCC 25922 measured after 24 hrs by ELISA; format: functional; conditions: CMCC 25922, 24 h; outline: as §1
[8] = system: Escherichia coli; assay: Antibacterial activity against Escherichia coli CMCC 44568 measured after 24 hrs by ELISA; format: functional; conditions: CMCC 44568, 24 h; outline: as §1
[9] = system: Pseudomonas aeruginosa; assay: Antibacterial activity against Pseudomonas aeruginosa CMCC 27853 measured after 24 hrs by ELISA; format: functional; conditions: CMCC 27853, 24 h; outline: as §1
[10] = system: Pseudomonas aeruginosa; assay: Antibacterial activity against Pseudomonas aeruginosa CMCC 10104 measured after 24 hrs by ELISA; format: functional; conditions: CMCC 10104, 24 h; outline: as §1
[11] = system: Staphylococcus aureus; assay: Antibacterial activity against methicillin-resistant Staphylococcus aureus ATCC 43300 measured after 24 hrs by ELISA; format: functional; conditions: ATCC 43300, 24 h
Outline: (§2)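 Broth serial dilution MIC. Mid-log bacteria in Mueller-Hinton or Tryptone Soya broth, diluted 1000-fold and inoculated at 10^5 CFU/mL. Compounds from DMSO stock, final DMSO ≤0.05%. Incubated 24 h at 37 °C; growth read as absorbance at 630 nm. MIC is the lowest concentration giving complete growth inhibition. Three independent experiments.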

[12] = system: Staphylococcus aureus; assay: Antibacterial activity against methicillin-resistant Staphylococcus aureus ATCC 33591 measured after 24 hrs by ELISA; format: functional; conditions: ATCC 33591, 24 h; outline: as §2
[13] = system: Escherichia coli; assay: Antibacterial activity against multidrug-resistant Escherichia coli ATCC BAA-196 measured after 24 hrs by ELISA; format: functional; conditions: ATCC BAA-196, 24 h; outline: as §2
[14] = system: Pseudomonas aeruginosa; assay: Antibacterial activity against multidrug-resistant Pseudomonas aeruginosa ATCC BAA-2111 measured after 24 hrs by ELISA; format: functional; conditions: ATCC BAA-2111, 24 h; outline: as §2
[15] = system: Staphylococcus aureus; assay: Antibacterial activity against Staphylococcus aureus CMCC 25923 assessed as ratio of MIC after and before 16 passages at sub-MIC; format: functional
Outline: (§3)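 Resistance by serial passage. After an initial broth-dilution MIC, bacteria grown at MIC/2 were transferred to a fresh MIC assay every 22 h incubation, repeatedly. Norfloxacin was the comparator antibiotic. MIC was tracked against passage day.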

[16] = system: Escherichia coli; assay: Antibacterial activity against Escherichia coli CMCC 44568 assessed as ratio of MIC after and before 16 passages at sub-MIC; format: functional; outline: as §3
[17] = Cytotoxicity against human A590 cells measured after 48 hrs by CCK8 assay; format: functional, cell-based
Outline: (§4)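 Cells kept in DMEM with 10% FBS and penicillin-streptomycin at 37 °C, 5% CO2. About 1×10^4 cells per well attached for 24 h, then exposed for 48 h to 0.3, 1, 3, 10, 30 and 100 µmol/L of compound, in triplicate wells. CCK-8 added for 3 h, OD read at 450 nm. IC50 is the concentration inhibiting growth by 50%.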

[18] = system: SGC-7901; assay: Cytotoxicity against human SGC7901 cells measured after 48 hrs by CCK8 assay; format: functional, cell-based; conditions: SGC-7901, 48 h; outline: as §4
[19] = system: HEK-293T; assay: Cytotoxicity against HEK293T cells measured after 48 hrs by CCK8 assay; format: cell-based; conditions: Homo sapiens; outline: as §4
[20] = Selectivity index, ratio of IC50 for HEK293T cells to MIC for Staphylococcus aureus CMCC(B) 26003; format: toxicity; conditions: human, read-out: Selectivity Index
[21] = Selectivity index, ratio of IC50 for HEK293T cells to MIC for Staphylococcus aureus CMCC 25923; format: toxicity; conditions: human, read-out: Selectivity Index
[22] = Selectivity index, ratio of IC50 for HEK293T cells to MIC for Streptococcus pyogenes CMCC 32067; format: toxicity; conditions: human, read-out: Selectivity Index
[23] = Selectivity index, ratio of IC50 for HEK293T cells to MIC for Streptococcus pneumoniae CMCC 31968; format: toxicity; conditions: human, read-out: Selectivity Index
[24] = Selectivity index, ratio of IC50 for HEK293T cells to MIC for Enterococcus faecalis CMCC 29212; format: toxicity; conditions: human, read-out: Selectivity Index
[25] = Selectivity index, ratio of IC50 for HEK293T cells to MIC for Bacillus subtilis CMCC 63501; format: toxicity; conditions: human, read-out: Selectivity Index
[26] = Selectivity index, ratio of IC50 for HEK293T cells to MIC for Escherichia coli CMCC 25922; format: toxicity; conditions: human, read-out: Selectivity Index
[27] = Selectivity index, ratio of IC50 for HEK293T cells to MIC for Escherichia coli CMCC 44568; format: toxicity; conditions: human, read-out: Selectivity Index
[28] = Selectivity index, ratio of IC50 for HEK293T cells to MIC for Pseudomonas aeruginosa CMCC 27853; format: toxicity; conditions: human, read-out: Selectivity Index
[29] = Selectivity index, ratio of IC50 for HEK293T cells to MIC for Pseudomonas aeruginosa CMCC 10104; format: toxicity; conditions: human, read-out: Selectivity Index
[30] = Selectivity index, ratio of IC50 for HEK293T cells to MIC for methicillin-resistant Staphylococcus aureus ATCC 43300; format: toxicity; conditions: human, read-out: Selectivity Index
[31] = Selectivity index, ratio of IC50 for HEK293T cells to MIC for methicillin-resistant Staphylococcus aureus ATCC 33591; format: toxicity; conditions: human, read-out: Selectivity Index
[32] = Selectivity index, ratio of IC50 for HEK293T cells to MIC for multidrug-resistant Escherichia coli ATCC BAA-196; format: toxicity; conditions: human, read-out: Selectivity Index
[33] = Selectivity index, ratio of IC50 for HEK293T cells to MIC for multidrug-resistant Pseudomonas aeruginosa ATCC BAA-2111; format: toxicity; conditions: human, read-out: Selectivity Index

Row | Compound | MIC [1] [µM] | MIC [2] [µM] | MIC [3] [µM] | MIC [4] [µM] | MIC [5] [µM] | MIC [6] [µM] | MIC [7] [µM] | MIC [8] [µM] | MIC [9] [µM] | MIC [10] [µM] | MIC [11] [µM] | MIC [12] [µM] | MIC [13] [µM] | MIC [14] [µM] | Ratio [15] | Ratio [16] | other results
1 | CCn1cc(C(=O)O)c(=O)c2cc(F)c(N3CCNCC3)cc21 [NORFLOXACIN] | 0.39 (≈ 0.125 µg/mL) | 0.39 (≈ 0.125 µg/mL) | > 401 | > 401 | 3.13 (≈ 1 µg/mL) | 6.27 (≈ 2 µg/mL) | 0.39 (≈ 0.125 µg/mL) | 0.39 (≈ 0.125 µg/mL) | 6.27 (≈ 2 µg/mL) | 12.5 (≈ 4 µg/mL) | 1.57 (≈ 0.501 µg/mL) | 0.78 (≈ 0.249 µg/mL) | 1.57 (≈ 0.501 µg/mL) | 3.13 (≈ 1 µg/mL) | 32 | 16 | 
2 | C/C(=N/NC(=N)N)c1cn(S(=O)(=O)c2ccc(C)cc2)c2ccc(Br)cc12 | 4.47 (≈ 2 µg/mL) | 2.24 (≈ 1 µg/mL) | 286 (≈ 128 µg/mL) | 2.24 (≈ 1 µg/mL) | 8.94 (≈ 4.01 µg/mL) | 4.47 (≈ 2 µg/mL) | 286 (≈ 128 µg/mL) | 1.12 (≈ 0.502 µg/mL) | > 286 | > 286 | 1.12 (≈ 0.502 µg/mL) | 2.24 (≈ 1 µg/mL) | 0.56 (≈ 0.251 µg/mL) | > 71.6 | 0 | 0 | IC50 [17]: 4.44 µM; IC50 [18]: 1.51 µM; IC50 [19]: 56.4 µM; selectivity ratio [20]: 12.6; selectivity ratio [21]: 25.2; selectivity ratio [22]: 0.2; selectivity ratio [23]: 25.2; selectivity ratio [24]: 6.31; selectivity ratio [25]: 12.6; selectivity ratio [26]: 0.2; selectivity ratio [27]: 50.4; selectivity ratio [28]: < 0.2; selectivity ratio [29]: < 0.2; selectivity ratio [30]: 50.4; selectivity ratio [31]: 25.2; selectivity ratio [32]: 101; selectivity ratio [33]: < 0.79

Source: ChEMBL document CHEMBL4400518, “Synthesis, antimicrobial and cytotoxic activities, and molecular docking studies of N-arylsulfonylindoles containing an aminoguanidine, a semicarbazide, and a thiosemicarbazide moiety” (Eur J Med Chem, 2019)
